Experimental findings from ChEMBL document CHEMBL1145041, “Synthesis and structure-activity relationships of cis-tetrahydrophthalazinone/pyridazinone hybrids: a novel series of potent dual PDE3/PDE4 inhibitory agents” (J Med Chem, 2003) are described below.

For assay [1], the system named is Mus musculus. Nature of the assay: Inhibition of arachidonic acid (AA)-induced mouse ear edema after pretreatment with compound (1 h before AA) at a drug concentration of 30 umol/kg po. It is filed as functional. Summed up:
(§1)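 Mice dosed orally at 30 µmol/kg, 1 h before arachidonic acid applied to ear; edema read 1 h after AA (2 h post-dose). Percent inhibition of edema formation calculated versus provoked untreated controls; maximal attainable inhibition in model 80%.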

In another assay the target is Phosphodiesterase 3 (Homo sapiens, UniProt Q14432+Q13370). Put plainly: Inhibition of dual cGMP-inhibited phosphodiesterase 3 (PDE3) was determined in homogenates from human platelets. In outline:
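Enzyme source: homogenates of human platelets. Values as pIC50 (−log IC50), mean of two independent determinations each run in triplicate.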

The next assay deals with Phosphodiesterase 4 (Homo sapiens, UniProt P27815+Q08499+Q07343+Q08493). Put plainly: inhibition of cAMP-specific phosphodiesterase 4 (PDE4) was determined in cytosol from human neutrophils. In kind it is protein assay. In outline:
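Enzyme source: cytosol of human neutrophils. Values as pIC50 (−log IC50), mean of two independent determinations each run in triplicate.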

Assay [2] relates to Mus musculus. Put plainly: In vivo inhibition of arachidonic acid induced mouse ear edema 1 hr after pretreatment with 30 umol/kg peroral dose. In kind it is functional. Conditions: po. Summed up: as §1

A word on the inhibition in vivo: it is the share of the control response that was lost under treatment.

In the case of `COc1ccc(C2=NN(c3ccc(C4=NNC(=O)CC4C)cc3)C(=O)C3CC=CCC23)cc1OC1CCCC1` (stereo not drawn), the inhibition in vivo at 30 µmol/kg with Mus musculus [1] is 18%. Also, the “Log IC50” value is on record as -6.3 at Phosphodiesterase 3 and -7.8 on Phosphodiesterase 4.
As for `COc1ccc(C2=NN(c3ccccc3)C(=O)C3CC=CCC23)cc1Cl` (stereo not drawn), the results for the “Log IC50” value at Phosphodiesterase 3 and on Phosphodiesterase 4 were less than -5 and -7.1, respectively.
As for `COc1ccc(C2=NN(CC(=O)Nc3ccc(C4=NNC(=O)CC4C)cc3)C(=O)C3CC=CCC23)cc1OC` (stereo not drawn), the inhibition in vivo at 30 µmol/kg with Mus musculus [1] stood at 13%. Also, the “Log IC50” value was -6.7 on Phosphodiesterase 3 and -8.4 on Phosphodiesterase 4.
The like results for `COc1ccc(C2=NN(CCCCOc3ccc(C4=NNC(=O)CC4C)cc3)C(=O)C3CC=CCC23)cc1OC` (stereo not drawn) were, in that order, 32%, -7.1 and -8.7.
The corresponding values for `COc1ccc(C2=NN(c3ccc(C4=NNC(=O)CC4C)cc3)C(=O)C3CC=CCC23)cc1Cl` (stereo not drawn) are 35%, -7.1 and -7.
The corresponding values for `COc1ccc(C2=NN(CCCCC(=O)Nc3ccc(C4=NNC(=O)CC4C)cc3)C(=O)C3CC=CCC23)cc1OC` (stereo not drawn) are 26%, -7 and -8.2.
As to `COc1ccc(C2=NN(CC(=O)Nc3ccc(-c4ccc(O)nn4)cc3)C(=O)C3CC=CCC23)cc1OC` (stereo not drawn), the inhibition in vivo at 30 µmol/kg with Mus musculus [1] turned out to be 31%. In addition, the “Log IC50” value is -5.9 on Phosphodiesterase 3 and -8.1 on Phosphodiesterase 4.
Turning to `COc1ccc(C2=NN(CCCCOc3ccc(C4=NNC(=O)CC4C)cc3)C(=O)C3CC=CCC23)cc1Cl` (stereo not drawn), in the assay on Mus musculus [1], the inhibition in vivo at 30 µmol/kg is 47%. Further, the “Log IC50” value at Phosphodiesterase 3 is -7.5; on Phosphodiesterase 4, -7.8.
Turning to `COc1ccc(C2=NN(CC(=O)Nc3cccc(C4=NNC(=O)CC4C)c3)C(=O)C3CC=CCC23)cc1OC` (stereo not drawn), the “Log IC50” value on Phosphodiesterase 3 is -5.8; at Phosphodiesterase 4, -8.4.
Take `CC1(C)C(=O)Nc2ccc(-c3ccc(O)nn3)cc21`: at Phosphodiesterase 3, the “Log IC50” value is -6.9.
Regarding `COc1ccc([C@]2(C#N)CC[C@@H](C(=O)O)CC2)cc1OC1CCCC1` [CILOMILAST], the inhibition in vivo at 30 µmol/kg in the assay on Mus musculus [1] amounted to 33%. Moreover, the “Log IC50” value on Phosphodiesterase 3 was less than -5.
In the case of `CCOc1ccc(C2=NN(CCCCOc3ccc(C4=NNC(=O)CC4C)cc3)C(=O)C3CC=CCC23)cc1OCC` (stereo not drawn), the inhibition in vivo at 30 µmol/kg in the assay on Mus musculus [1] was 46%. Further, the “Log IC50” value was -6.7 on Phosphodiesterase 3 and -8.6 on Phosphodiesterase 4.
With `COc1ccc(C2=NN(c3ccccc3)C(=O)C3CC=CCC23)cc1OC` (stereo not drawn), the inhibition in vivo at 30 µmol/kg with Mus musculus [2] is 13%. The “Log IC50” value was less than -5 on Phosphodiesterase 3 and -7.9 at Phosphodiesterase 4.
Take `CCOc1ccc(C2=NN(c3ccccc3)C(=O)C3CC=CCC23)cc1OCC` (stereo not drawn): the “Log IC50” value was less than -5 on Phosphodiesterase 3 and -7.7 at Phosphodiesterase 4.
`CC1CC(=O)NN=C1c1ccc(-n2cnc3c2CCCC3)cc1` (stereo not drawn) [TETRAHYDROBENXIMIDAZOLE]: the “Log IC50” value at Phosphodiesterase 3 is reported as -6.3.
For `CCOc1ccc(C2=NN(c3ccc(C4=NNC(=O)CC4C)cc3)C(=O)C3CC=CCC23)cc1OCC` (stereo not drawn), in the assay with Mus musculus [1], the inhibition in vivo at 30 µmol/kg amounted to 42%. Further, the “Log IC50” value on Phosphodiesterase 3 is listed as -6.6; on Phosphodiesterase 4, -8.1.
The like results for `COc1ccc(C2=NN(c3ccc(-c4ccc(O)nn4)cc3)C(=O)C3CC=CCC23)cc1OC` (stereo not drawn) were, in that order, 8%, -5.4 and -8.1.
The corresponding values for `COc1ccc(C2=NN(CCCCC(=O)Nc3ccc(-c4ccc(O)nn4)cc3)C(=O)C3CC=CCC23)cc1OC` (stereo not drawn) are 27%, -6.1 and -8.2.
The like results for `COc1ccc(C2=NN(c3ccc(C4=NNC(=O)CC4C)cc3)C(=O)C3CC=CCC23)cc1OC` (stereo not drawn) were, in that order, 34%, -6.7 and -8.4.
Turning to `COc1ccc(C2=NN(c3ccccc3)C(=O)C3CC=CCC23)cc1OC1CCCC1` (stereo not drawn), the “Log IC50” value at Phosphodiesterase 3 is on record as less than -5; on Phosphodiesterase 4 it was -7.8.
Take `COc1cc(-c2ccc(=O)[nH]n2)ccc1OC(F)F` [ZARDAVERINE]: the inhibition in vivo at 30 µmol/kg with Mus musculus [1] worked out at 22%.
`CC1CC(=O)NN=C1c1ccc2c(c1)C(C)(C)C(=O)N2` (stereo not drawn): at Phosphodiesterase 3, the “Log IC50” value is given as -7.9.
